# Screening data deposited in PubChem by several laboratories.
# Rce1 inh – inhibitors of yeast Ras-converting enzyme. Q03530. yeast membranes, quenched prenylated peptide cleavage fluorescence. calls only. 290,000 compounds, 0.27% hits;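 active means fall in fluorescence gain of 50% or more versus controls, with final raw signal at or below 3038400; inconclusive means same 50% fall but final raw signal above 3038400; inactive means fall in fluorescence gain under 50%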;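 further: plate controls were neutral control wells for no effect and wells lacking membranes for full effect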
# Target sequence (Q03530 whole entry, looked up): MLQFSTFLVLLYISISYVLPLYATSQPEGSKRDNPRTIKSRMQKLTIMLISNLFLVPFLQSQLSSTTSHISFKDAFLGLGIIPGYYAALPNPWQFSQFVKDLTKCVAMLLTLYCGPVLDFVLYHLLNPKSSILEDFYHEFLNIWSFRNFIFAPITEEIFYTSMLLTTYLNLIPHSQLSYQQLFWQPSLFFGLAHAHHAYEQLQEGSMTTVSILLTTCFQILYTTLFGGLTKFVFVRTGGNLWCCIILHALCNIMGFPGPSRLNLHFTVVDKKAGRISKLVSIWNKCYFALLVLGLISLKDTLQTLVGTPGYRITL
# Runt-SMMHC FRET – inhibitors of human RUNX1 Runt domain binding to CBFb-SMMHC | Q01196+Q13951 | Cerulean-Runt/Venus-CBFb-SMMHC FRET ratio 530/480, 1 h | inhibition, % at 20 µM | 220,000 compounds, 0.74% hits;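 active means mean inhibition across duplicate retests at 20 µM reaching about 50%, limit read from the data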;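 further: 0% = DMSO wells and 100% = wells with excess untagged CBFb-SMMHC; inhibitors lower the FRET ratio by blocking Runt binding to CBFb-SMMHC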
# Vif inh – inhibitors of HIV Vif | HEK293T cells, Vif self-association by quenched fluorescence, imaging, 24 h | 340,000 compounds, 0.35% hits | inhibition, % at 7.49 µM; in the data active means inhibition above about 50%, passing the limit was not always enough; inconclusive means no clear call, values can overlap the other calls; inactive means below about 31%
# RanGTP-Imp inh – disruptors of Ran-importin-beta complex formation – biochemical, FRET, CFP-Ran, YFP-importin-beta, homogeneous, primary screen; cell-free CFP-Ran/YFP-importin-beta FRET ratio; inhibition, % (test concentration not listed); 300,000 compounds, 1.1% hits;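 active means more than half of the replicate wells show a fall in the fluorescence ratio signal beyond about 16%, limit read from the data, passing the limit was not always enough; inconclusive means exactly half of the replicate wells pass the set limit; inactive means fewer than half of replicates pass the limit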;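 further: 0% = DMSO wells and 100% = Ran loaded with GDP instead of GTP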
# Runt-CBFb FRET – blocks binding of human RUNX1 Runt domain to CBFb; inhibition, % at 20 µM; Cerulean-Runt/Venus-CBFb FRET ratio 530/480, 1 h; 220,000 compounds, 0.46% hits;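 active means inhibition over about 50% at 20 µM in the single-dose screen, limit read from the data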;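 further: 0% = DMSO wells and 100% = excess unlabeled CBFb competitor control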
#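 test system = Cerulean-tagged RUNX1 Runt domain (FRET donor) fusion protein | reagent = Venus-CBFb binding partner, 100 nM | incubation = protein complex preformed 1 h, compound exposure 1 h, room temperature, dark | detection = FRET fluorescence | read-out basis = loss of energy transfer signal | controls = 5 µM unlabeled CBFb as full-inhibition high control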
# Numbers without * were called inactive; i = inactive; ? = inconclusive; / = no result shown; + = active, no number. Only some compounds are listed: those with a hit (about 1.7% of all), similar ones and a draw of the others.
SMILES,Rce1 inh,Runt-SMMHC FRET,Vif inh,RanGTP-Imp inh,Runt-CBFb FRET
COc1ccc(-c2cc(Cl)cc3c(=O)c4ccccc4n(C)c23)cc1F,i,/,2.0,112.2*,/
COc1ccc(CN(C2CCCC2)S(=O)(=O)c2ccc(-n3cnnn3)c(OC)c2)cc1OC,+,-2.5,-25.2,4.8,-7.4
Cc1ccc(/C=N/NC(=O)c2nnn(-c3nonc3N)c2C(C)C)o1,+,/,5.4,7.0,/
CN(CC(=O)NCCc1ccc(S(N)(=O)=O)cc1)S(=O)(=O)c1ccc(Br)s1,/,/,62.1*,-0.2,/
C/C(N)=C(/C#N)C(=O)CN1C(=O)NC(Cc2c[nH]c3ccccc23)C1=O (stereo unspecified),i,/,-13.3,-2.6,/
CCCCC1OC2(C)OC(=N)C1(C#N)C(C#N)(C#N)C2c1ccccc1 (stereo unspecified),/,53.2,-3.0,/,21.0
COc1ccc(-c2oc3ccc(N4CCOCC4)cc3c2C#Cc2ccc(N)cc2)cc1,+,/,i,1.4,/
CC(C)(C)c1csc(N/N=C/c2ccc(O)cc2)n1,i,/,16.5,7.5,/
CN(Cc1ccccc1)C(=O)c1ccc(NC(=O)Cc2ccc(NC(=O)C3CCN(C(=O)CCc4ccccc4)CC3)cc2)cc1,/,/,-19.5,/,/
O=C1/C(=C/c2ccco2)Oc2c1ccc(O)c2CN1CCCCC1,i,-35.2,/,-62.3,10.8
Cc1nc2ccccc2c(=O)n1/N=C/c1ccc(F)cc1,i,/,3.9,0.7,/
O=P(c1ccccc1)(c1ccccc1)c1ccc(O)cc1,i,/,1.3,2.1,/
O=C(c1cc(Cl)c(=O)n(Cc2ccccc2)c1)N1CCOCC1,i,-1.6,62.1*,0.2,-0.5
O=C(C[C@H]1C/C=C\C[C@@H](Cc2ccc(F)cc2)C(=O)OC[C@@H]2CCCN2C1=O)NCCO,/,/,0.5,/,/
COc1cccc(C(NC(C)=O)c2nc(-c3ccc4ccccc4c3)cs2)c1 (stereo unspecified),/,/,2.6,/,/
CC(=O)Oc1ccc(C(=O)Nc2ccc(S(=O)(=O)NCC3CCCO3)cc2)cc1 (stereo unspecified),+,/,3.0,-1.3,/
CCN(CC)c1ccc2cc(NC(=O)CCC(=O)O)c(=O)oc2c1,/,62.6*,2.6,136.0*,18.4
CCn1cc(S(=O)(=O)Nc2cc(C(=O)OC)ccc2C)cn1,i,/,2.6,32.1*,/
CCN(CC)c1ccc2cc(C=O)c(=O)oc2c1,i,60.5*,/,125.6*,17.4
CC1=CC2=NC(=O)/C(=C\c3cn(C)c4ccccc34)C(=N)N2O1,i,87.0*,165.1,50.4*,3.4
C=CC(=O)N1C/C(=C/c2ccc(F)cc2)C(=O)/C(=C\c2ccc(F)cc2)C1,/,/,143.2*,/,/
Cn1c(N)c(S(=O)(=O)N2CCN(c3cccc(Cl)c3)CC2)c(=O)n(C)c1=O,i,/,5.9,-1.0,/
O=C(CCC(=O)N1CCCC(Nc2ccccc2)C1)c1ccc(F)cc1 (stereo unspecified),i,/,-4.0,-2.3,/
CC1CCN(Cc2c(O)ccc3c2O/C(=C\c2ccco2)C3=O)CC1,i,-17.9,/,-41.3,3.6
CCOc1ccc(S(=O)(=O)Nc2cc(S(=O)(=O)N3CCOCC3)ccc2OC)cc1,/,/,-5.3,/,/
SMILES,Rce1 inh,Runt-SMMHC FRET,Vif inh,RanGTP-Imp inh,Runt-CBFb FRET
COc1ccc(C(=O)NCc2ccncc2)cc1S(=O)(=O)N1CCOCC1,/,/,7.2,/,/
CCCS(=O)(=O)c1cnc(C2COc3ccccc3O2)nc1N (stereo unspecified),i,/,79.9*,1.1,/
CC(C)(C)NC(=O)C[C@H]1C[C@H](C(=O)N2CCOCC2)[C@@]2(CCC3CCCC3)c3[nH]c4cc(-c5ccco5)ccc4c3CCN2C1=O,/,/,-5.1,/,/
COc1ccc(CN(CC2CCCO2)S(=O)(=O)c2ccc(-n3cnnn3)c(OC)c2)cc1 (stereo unspecified),i,-0.1,3.4,-0.2,-2.8
C=CCn1c(SCC(=O)c2ccc(O)c(O)c2)nnc1-c1ccccc1OC,i,-0.8,53.6*,1.7,2.5
CCOc1ccc(NC(=O)CN(C)C(=O)c2ccc3c(c2)C(=O)N(CCC(C)C)C3=O)cc1OCC,i,/,1.7,-2.4,/
CC(C)c1ccc(/C=C2\Oc3c(ccc(O)c3CN3CCN(C)CC3)C2=O)cc1,i,87.5*,4.9,/,-114.4
COC(=O)c1ccc(C)c(NS(=O)(=O)c2ccc(NC(C)=O)cc2)c1,i,3.1,-3.7,-1.5,1.3
COc1ccc(OCC(=O)NS(=O)(=O)c2ccc(Cl)cc2)cc1,+,/,17.8,3.3,/
CN(Cc1ccccc1)C(=O)C1CCN(S(=O)(=O)c2ccc3nc4c(c(C(=O)O)c3c2)CCCC4)CC1,i,/,68.9*,4.1,/
O=C(NCc1ccccc1C(F)(F)F)c1cccc2c1C(=O)c1ccc(N3CCOCC3)cc1S2(=O)=O,/,/,-2.6,/,/
CCOC(=O)[C@@H]1[C@H]2COc3ccc(Br)cc3[C@@H]2N2C(=O)N(c3cccc(Cl)c3)C(=O)[C@]12C,+,/,-3.6,-0.7,/
CC(=O)c1ccc(-c2cnc3c(NC=O)cc(-c4cnn(C)c4)cn23)cc1,/,/,2.1,/,/
CN1CC=C2C(C#N)=C(N)C(C#N)(C#N)[C@H](c3ccoc3)[C@H]2C1,i,59.0*,3.3,51.5*,39.3
Cc1cc(NNC(=O)c2cccc(C(F)(F)F)c2)nc2c1c(C)nn2C,/,0.8,-8.9,2.9,-3.7
O=C(CSc1nnc(CNC(=O)c2ccccc2)o1)NCc1ccc2c(c1)OCO2,i,/,2.7,0.3,/
COc1ccc(-n2nnnc2SCC(=O)NCCc2ccccc2)cc1OC,i,1.8,0.8,?,1.0
Cc1ccc(NC(=O)CN(C)C2CCCCC2)cc1Cl,i,/,-0.5,2.0,/
O=C(Nc1ccc2c(c1)OCCO2)C1CCCN(S(=O)(=O)c2cnc[nH]2)C1 (stereo unspecified),i,3.5,-1.7,143.1*,-0.9
Nc1nonc1-n1nnc(C(=O)N/N=C/c2ccc(OCc3ccccc3)cc2)c1CN1CCCCC1,i,/,-15.5,2.3,/
CCOC(=O)N1CCC(=NNc2nc3ccccc3s2)CC1,/,0.7,3.1,4.3,0.1
Oc1c(C=Nc2cccnc2)sc2ccccc12,i,62.9*,2.0,21.6*,33.7
Cc1ccc(S(=O)(=O)Nc2ccc(SC(F)F)cc2)c(C)c1,i,-1.7,60.6*,-1.3,0.0
c1ccc(Nc2ncnc3sccc23)cc1,i,/,-8.0,6.9,/
COc1ccc(OC)c(/C(O)=C/C(=O)C(=O)Nc2cc(C)ccc2OC)c1,i,-2.4,61.0*,0.2,0.8
Fc1ccc(CNc2nc(-c3ccco3)cc(C(F)(F)F)n2)cc1,i,-16.7,/,58.2*,6.3
